Screens as filed in PubChem.
Sampled rows, rich in hits. Any-hit rate of the full collection: about 3.1%.
ABHD5 PLIN5 PPI = ABHD5-PLIN5 protein interaction inhibition; Q00G26+Q8WTS1; Split G. princeps luciferase complementation, luminescence, 4 h; inhibition, % at 4 µM; 360,000 compounds, 0.78% hits;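 active means inhibition above the mean inhibition across every tested compound plus 3 SD, cut at about 22% in these data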;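 further: 0% = DMSO only wells and the 100% control is not disclosed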
Target sequence (Q00G26 whole entry, looked up): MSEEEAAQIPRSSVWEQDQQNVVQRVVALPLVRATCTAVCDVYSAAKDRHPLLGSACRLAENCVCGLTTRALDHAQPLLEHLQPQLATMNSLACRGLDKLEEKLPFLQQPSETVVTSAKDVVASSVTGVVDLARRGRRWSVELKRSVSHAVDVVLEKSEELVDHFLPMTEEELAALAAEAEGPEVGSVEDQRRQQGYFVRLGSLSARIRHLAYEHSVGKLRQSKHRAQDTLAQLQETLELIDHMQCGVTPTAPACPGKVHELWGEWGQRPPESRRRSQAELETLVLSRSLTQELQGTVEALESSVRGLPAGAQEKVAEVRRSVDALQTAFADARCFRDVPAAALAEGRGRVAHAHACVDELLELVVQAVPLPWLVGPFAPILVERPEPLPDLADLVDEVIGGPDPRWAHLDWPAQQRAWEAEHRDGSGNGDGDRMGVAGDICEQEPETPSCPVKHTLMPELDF
Target sequence (Q8WTS1 whole entry, looked up): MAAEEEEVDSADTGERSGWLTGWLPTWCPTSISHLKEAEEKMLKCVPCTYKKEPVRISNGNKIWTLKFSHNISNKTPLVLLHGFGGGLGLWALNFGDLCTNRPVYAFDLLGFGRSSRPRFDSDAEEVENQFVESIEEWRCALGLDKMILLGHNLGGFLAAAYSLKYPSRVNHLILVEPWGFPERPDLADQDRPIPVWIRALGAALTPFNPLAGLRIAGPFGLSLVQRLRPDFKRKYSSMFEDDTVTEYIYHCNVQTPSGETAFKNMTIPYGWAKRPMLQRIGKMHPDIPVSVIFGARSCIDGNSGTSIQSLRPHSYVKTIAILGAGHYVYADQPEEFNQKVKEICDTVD
RBBP9 inh = human RBBP9 hydrolase inhibition; recombinant RBBP9, FP-Rh probe fluorescence polarization; AID 1515; inhibition, % at 7.94 µM; 220,000 compounds, 0.2% hits; O75884;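 active means inhibition above the campaign mean of all tested compounds plus 3 SD, cut at about 14% in these data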;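 further: plate controls were DMSO wells with RBBP9 for no effect and wells lacking RBBP9 protein for full effect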
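Controls: DMSO-treated enzyme wells and wells lacking RBBP9 | Material: RBBP9 protein | Technique: Fluorescence polarization | Replication: Single well per compound, no replicates | Buffer or medium: Tris-NaCl-Pluronic buffer, pH 8.0 | Timing: 30 min compound preincubation, 45 min probe labeling, 25 °C | Read-out basis: Percent inhibition from mP, scaled between DMSO and no-protein wells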
MBD2 inh = inhibitors of human MBD2 binding to methylated oligonucleotide; Q9UBB5; TR-FRET; inhibition, % at 4.4 µM; 370,000 compounds, 0.31% hits; AID 686964; in the data active means inhibition above about 13%
LEDGF integ inh = blocks HIV-1 LEDGF/p75-dependent DNA integration; TR-FRET IN-LEDGF/p75 DNA integration, Eu/Cy5; inhibition, % at 3.7 µM; 370,000 compounds, 0.64% hits;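 active means inhibition above the screen-wide mean plus 3 SD, cut at about 13% in these data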;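 further: signal is the Cy5 over europium emission ratio at 671 and 618 nm; 0% = plate median of compound wells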
UHRF1 binding = UHRF1 methyl-DNA binding inhibition. Q96T88. UHRF1 binding to methylated oligo, TR-FRET. inhibition, % at 4.4 µM. 370,000 compounds, 0.75% hits. AID 687016; in the data active means inhibition above about 21%;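 further: UHRF1 SRA domain binding a hemimethylated CpG hairpin DNA probe; 0% = median of test compound wells and 100% = reference inhibitor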
PRMT1 inh = PRMT1 (human) inhibition, primary screen | 370,000 compounds, 1.3% hits | Q99873 | AID 652257 | inhibition, % at 2.79 µM | recombinant PRMT1, activity-based probe fluorescence polarization;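 active means inhibition above about 21% made by adding two undisclosed values, limit read from the data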
IN multimer up = counter-screen for LEDGF/p75 integration inhibitors: HIV-1 integrase multimerization activators | AID 1053131 | shares compounds with LEDGF integ inh | 2,000 compounds, 17% hits | activation, % at 7.7 µM | TR-FRET HIV-1 integrase multimerization, biochemical; in the data active means activation above about 8.9%
TRFRET interf = TR-FRET optical interference, LEDGF/p75 integration counter-screen. shares compounds with LEDGF integ inh. TR-FRET optical interference counterscreen, HIV-1 IN multimerization. inhibition, % at 7.7 µM. 2,000 tested, under 10 active;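 active means inhibition above the mean over all tested compounds plus 3 SD, which no compound reached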;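 further: 0% = integrase with antibodies and DMSO and 100% = antibodies without integrase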
IN-LEDGF confirm = confirmation of HIV-1 LEDGF/p75-dependent integration inhibitors | inhibition, % at 3.7 µM | 2,000 compounds, 36% hits | AID 1053136 | TR-FRET LEDGF/p75-dependent HIV-1 integration, biochemical | shares compounds with LEDGF integ inh; in the data active means inhibition above about 14%
* = called active by the depositor; . = not tested or not shown.

SMILES	ABHD5 PLIN5 PPI	RBBP9 inh	MBD2 inh	LEDGF integ inh	UHRF1 binding	PRMT1 inh	IN multimer up	TRFRET interf	IN-LEDGF confirm
Cc1ccc(S(=O)(=O)Nc2cc(C(=O)N3CCOCC3)ccc2N2CCCCC2)cc1	-3	-14	-5	25*	2	-1	1	-5	-2
CC(=O)NC(C)(c1ccccc1)c1nc(-c2cccc(C#N)c2)cs1 (stereo not drawn)	-3	.	-4	14*	-4	-2	-1	3	-3
CN(C)c1ccc(N/C=C/C(=O)C(C)(C)C)cc1	-9	4	-1	25*	13	9	12*	-43	1
O=C(COC(=O)CCC(=O)c1ccc(F)cc1)NCc1ccc(Cl)cc1	-1	.	4	-6	2	3	.	.	.
N#Cc1cc(F)cc(OC[C@@H](O)CN2CCC(C(O)(c3ccccc3)c3ccccc3)CC2)c1	.	.	-3	6	-3	-2	.	.	.
Oc1ccc(N=Nc2cccc(C(F)(F)F)c2)cc1C=Nc1ccc(N2CCOCC2)cc1	-14	-4	-3	14*	-4	1	-1	3	14*
Cc1ccc(S(=O)(=O)Nc2cc(C(C(=O)OC(C)C)C(=O)C(F)(F)F)c(O)c3ccccc23)c(C)c1 (stereo not drawn)	16	6	2	14*	-5	25*	1	-4	-1
CCC1CCCCN1C(=O)CCS(=O)(=O)c1ccccc1 (stereo not drawn)	-5	.	-1	0	2	0	.	.	.
O=[N+]([O-])c1cc2oc3c(c2c(C=NCc2ccccc2)c1O)CCCC3	6	-5	-7	25*	-8	8	1	-6	71*
Cc1ccccc1NC1=C/C(=N\S(=O)(=O)c2ccc(C(=O)O)cc2)c2ccccc2C1=O	-16	.	-9	40*	-1	6	0	-1	74*
Cc1ccccc1C(=O)Nc1ccc(S(=O)(=O)NCC2CCCO2)cc1 (stereo not drawn)	2	.	2	15*	0	5	0	2	0
Cc1cc(C)cc(C(=O)N2CC(=O)Nc3ccccc32)c1	-3	-3	5	0	11	8	.	.	.
CCCC#C/C(CCC)=C1\c2ccccc2C(=O)N1c1ccccc1	.	.	2	-4	15	0	.	.	.
COC(=O)c1cc2c(c3c4cc(OC)ccc4n(S(=O)(=O)c4ccc(OC)cc4)c13)C(=O)N(Cc1ccco1)C2	.	.	5	2	2	2	.	.	.
COCCN(C(=O)CSc1ncccn1)c1c(N)n(Cc2ccccc2)c(=O)[nH]c1=O	-3	.	-1	-1	-1	3	.	.	.
COc1ccc(Cn2c(=S)[nH]c3cc(OC)c(OC)cc3c2=O)cc1	1	-7	0	3	1	-1	.	.	.
Cc1noc(/C=C/N(C)C)c1S(=O)(=O)N1CCC(C(=O)O)CC1	5	-8	-1	17*	3	1	-1	7	2
O=C(Cn1cnc2cc([N+](=O)[O-])ccc2c1=O)NC1CCS(=O)(=O)C1 (stereo not drawn)	1	3	3	20*	1	0	1	-3	0
CC1OC(Nc2cccc3ccccc23)C(O)C(O)C1O (stereo not drawn)	-36	4	-8	36*	-5	29*	3	-13	5
O=C(Nc1cccc(S(=O)(=O)N2CCCC2)c1)c1ccncc1	10	.	8	-1	1	5	.	.	.
COc1ccccc1OCCSc1nnnn1-c1ccc(C)cc1	4	.	-5	37*	-2	-4	-3	14	10
CCCCCCCCN1C(=O)[C@@H](CC(=O)N2CCN(C(=O)c3ccco3)CC2)C[C@@]2(C(=O)OC)C1=C[C@H](C(C)C)O[C@@H]2C1CC1	.	.	-2	3	3	3	.	.	.
COc1cccc(/C=C2\CC3(OC(=O)C4CCCC4)CCCN2C3)c1 (stereo not drawn)	.	.	4	-3	0	1	.	.	.
O=Cc1coc2ccc3ccccc3c2c1=O	12	.	0	16*	2	0	0	0	54*
COc1cccc(-c2cc(=O)[nH][nH]2)c1	-46	-1	0	21*	7	5	4	-21	8
SMILES	ABHD5 PLIN5 PPI	RBBP9 inh	MBD2 inh	LEDGF integ inh	UHRF1 binding	PRMT1 inh	IN multimer up	TRFRET interf	IN-LEDGF confirm
COC(=O)C1=C(N)N(c2ccccc2C(F)(F)F)C2=C(C(=O)CCC2)C1c1ccc2c(c1)OCO2 (stereo not drawn)	-3	1	1	33*	-3	0	0	-1	-8
O=C(CC1CCCC1)Nc1cc(S(=O)(=O)N2CCOCC2)ccc1O	-6	.	-2	3	1	4	.	.	.
Cc1cc(Br)cc(C=Nc2ccc(N3CCOCC3)cc2)c1O	-10	.	-4	26*	0	0	3	-13	17*
CCOC(=O)C(=O)NCc1ccc(/C=C2/N=C(C)C(C(=O)OCC)=C2O)o1	3	-5	-3	9	-5	18	.	.	.
O=C1C(Nc2cccc(O)c2)=C(N2CCCCC2)C(=O)c2ccccc21	-15	-1	-6	20*	13	16	-1	4	37*
CCOC(=O)C1CCN(c2c(NCCCN(CC)c3ccccc3)c(=O)c2=O)CC1	-7	3	5	1	-2	-1	.	.	.
COc1ccc(OCC(C)CN2CCC(C(O)(c3ccccc3)c3ccccc3)CC2)cc1 (stereo not drawn)	.	.	-9	7	3	-5	.	.	.
COc1ccc(CCN2C(=O)CC(NCc3ccc4c(c3)OCO4)C2=O)cc1OC (stereo not drawn)	7	-7	.	.	.	.	.	.	.
COCCN1C(=O)N[C@@H](c2cccc(F)c2)C(C(=O)OC)=C1C	4	.	-2	29*	-3	2	1	-7	-5
O=C(OCCN1CCN(C2CN(Cc3cn(Cc4ccccc4F)nn3)S(=O)(=O)C2)CC1)c1cc2ccccc2o1 (stereo not drawn)	.	.	12	2	14	-10	.	.	.
COc1ccc(CNC(=O)C2CCCN(c3nc4ccccc4o3)C2)cc1 (stereo not drawn)	.	.	5	-3	3	4	.	.	.
CCC(=O)OCCCN1CCC2(CCC(c3ccccc3)CC2)C1=O (stereo not drawn)	.	.	1	-3	-2	8	.	.	.
N#CC1C(=O)Nc2cccnc21 (stereo not drawn)	-11	.	-8	27*	3	3	3	-11	5
